ChEMBL document CHEMBL1145439, “Fluorine-18-labeled benzamide analogues for imaging the sigma2 receptor status of solid tumors with positron emission tomography” (J Med Chem, 2007)
One block for each molecule: values may come before it.

Assays:
[1] = biological target: Sigma non-opioid intracellular receptor 1 (Cavia porcellus, UniProt Q60492); assay: Displacement of [3H](+)-pentazocine from sigma 1 receptor in guinea pig brain membrane after 90 mins; type: cell membranes
In short: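 Guinea pig brain membranes (~300 µg protein) with ~5 nM [3H](+)-pentazocine, 90 min at room temperature; nonspecific binding with 10 µM haloperidol; stopped with ice-cold Tris/NaCl buffer, filtered, scintillation counted. IC50 by nonlinear regression, one-site fit; Ki by Cheng-Prusoff, mean ± SEM.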

[2] = Displacement of [3H]DTG from sigma 2 receptor in rat liver membrane after 120 mins; type: cell membranes
In short: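 Rat liver membranes (~300 µg protein) incubated with ~5 nM [3H]DTG plus 1 µM (+)-pentazocine to mask σ1 sites, 120 min at room temperature; 10 µM haloperidol defines nonspecific binding; filtration and scintillation counting. One-site nonlinear regression IC50, converted to Ki by Cheng-Prusoff; mean ± SEM.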

[3] = Selectivity for rat liver sigma 2 receptor over guinea pig brain sigma 1 receptor
[4] = Tumor to fat ratio of the drug in mouse EMT6 tumor bearing BALB/c mouse at 10 to 20 uCi after 2 hrs; type: ADME
In short: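 Tumor-bearing female Balb/c mice (EMT-6 s.c. allograft, ~0.2 cm3) given 10-20 µCi 18F tracer in saline i.v. via tail vein; ≥4 per group; killed 120 min later. Tissues weighed and gamma-counted; ratio = tumor %ID/g divided by that organ's %ID/g.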

Blood [5] = assay: Biodistribution in blood of mouse EMT6 tumor bearing BALB/c mouse at 10 to 20 uCi after 5 mins; type: ADME, organism-based; settings: in vivo
In short: (§1)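 EMT-6 cells (5×10^5 in 100 µL PBS) implanted s.c. in scapular region of female Balb/c mice (~2 months, 17-22 g); studied 7-10 days later at ~0.2 cm3 tumor. 18F tracer 10-20 µCi in 100-150 µL saline via tail vein; ≥4 mice per time point; tissue removed at sacrifice, weighed, gamma-counted; %ID/g calculated.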

Blood [6] = assay: Biodistribution in blood of mouse EMT6 tumor bearing BALB/c mouse at 10 to 20 uCi after 30 mins; type: ADME, organism-based; settings: in vivo, 0.5 h; in short: as §1
Blood [7] = assay: Biodistribution in blood of mouse EMT6 tumor bearing BALB/c mouse at 10 to 20 uCi after 60 mins; type: ADME, organism-based; settings: in vivo, 1 h; in short: as §1
Blood [8] = assay: Biodistribution in blood of mouse EMT6 tumor bearing BALB/c mouse at 10 to 20 uCi after 120 mins; type: ADME, organism-based; settings: in vivo, 2 h; in short: as §1
Lung [9] = assay: Biodistribution in lung of mouse EMT6 tumor bearing BALB/c mouse at 10 to 20 uCi after 5 mins; type: ADME, organism-based; settings: in vivo; in short: as §1
Lung [10] = assay: Biodistribution in lung of mouse EMT6 tumor bearing BALB/c mouse at 10 to 20 uCi after 30 mins; type: ADME, organism-based; settings: in vivo, 0.5 h; in short: as §1
Lung [11] = assay: Biodistribution in lung of mouse EMT6 tumor bearing BALB/c mouse at 10 to 20 uCi after 60 mins; type: ADME, organism-based; settings: in vivo, 1 h; in short: as §1
Lung [12] = assay: Biodistribution in lung of mouse EMT6 tumor bearing BALB/c mouse at 10 to 20 uCi after 120 mins; type: ADME, organism-based; settings: in vivo, 2 h; in short: as §1
Liver [13] = assay: Biodistribution in liver of mouse EMT6 tumor bearing BALB/c mouse at 10 to 20 uCi after 5 mins; type: ADME, organism-based; settings: in vivo; in short: as §1
Liver [14] = assay: Biodistribution in liver of mouse EMT6 tumor bearing BALB/c mouse at 10 to 20 uCi after 30 mins; type: ADME, organism-based; settings: in vivo, 0.5 h; in short: as §1
Liver [15] = assay: Biodistribution in liver of mouse EMT6 tumor bearing BALB/c mouse at 10 to 20 uCi after 60 mins; type: ADME, organism-based; settings: in vivo, 1 h; in short: as §1
Liver [16] = assay: Biodistribution in liver of mouse EMT6 tumor bearing BALB/c mouse at 10 to 20 uCi after 120 mins; type: ADME, organism-based; settings: in vivo, 2 h; in short: as §1
Kidney [17] = assay: Biodistribution in kidney of mouse EMT6 tumor bearing BALB/c mouse at 10 to 20 uCi after 5 mins; type: ADME, organism-based; settings: in vivo; in short: as §1
Kidney [18] = assay: Biodistribution in kidney of mouse EMT6 tumor bearing BALB/c mouse at 10 to 20 uCi after 30 mins; type: ADME, organism-based; settings: in vivo, 0.5 h; in short: as §1
Kidney [19] = assay: Biodistribution in kidney of mouse EMT6 tumor bearing BALB/c mouse at 10 to 20 uCi after 60 mins; type: ADME, organism-based; settings: in vivo, 1 h; in short: as §1
Kidney [20] = assay: Biodistribution in kidney of mouse EMT6 tumor bearing BALB/c mouse at 10 to 20 uCi after 120 mins; type: ADME, organism-based; settings: in vivo, 2 h; in short: as §1
Muscle tissue [21] = assay: Biodistribution in muscle of EMT6 tumor bearing BALB/c mouse at 10 to 20 uCi after 5 mins; type: ADME, organism-based; settings: in vivo; in short: as §1
Muscle tissue [22] = assay: Biodistribution in muscle of mouse EMT6 tumor bearing BALB/c mouse at 10 to 20 uCi after 30 mins; type: ADME, organism-based; settings: in vivo, 0.5 h; in short: as §1
Muscle tissue [23] = assay: Biodistribution in muscle of mouse EMT6 tumor bearing BALB/c mouse at 10 to 20 uCi after 60 mins; type: ADME, organism-based; settings: in vivo, 1 h; in short: as §1
Muscle tissue [24] = assay: Biodistribution in muscle of mouse EMT6 tumor bearing BALB/c mouse at 10 to 20 uCi after 120 mins; type: ADME, organism-based; settings: in vivo, 2 h; in short: as §1
Adipose tissue [25] = assay: Biodistribution in fat of mouse EMT6 tumor bearing BALB/c mouse at 10 to 20 uCi after 5 mins; type: ADME, organism-based; settings: in vivo; in short: as §1
Adipose tissue [26] = assay: Biodistribution in fat of mouse EMT6 tumor bearing BALB/c mouse at 10 to 20 uCi after 30 mins; type: ADME, organism-based; settings: in vivo, 0.5 h; in short: as §1
Adipose tissue [27] = assay: Biodistribution in fat of mouse EMT6 tumor bearing BALB/c mouse at 10 to 20 uCi after 60 mins; type: ADME, organism-based; settings: in vivo, 1 h; in short: as §1
Adipose tissue [28] = assay: Biodistribution in fat of mouse EMT6 tumor bearing BALB/c mouse at 10 to 20 uCi after 120 mins; type: ADME, organism-based; settings: in vivo, 2 h; in short: as §1
Heart [29] = assay: Biodistribution in heart of mouse EMT6 tumor bearing BALB/c mouse at 10 to 20 uCi after 5 mins; type: ADME, organism-based; settings: in vivo; in short: as §1
Heart [30] = assay: Biodistribution in heart of mouse EMT6 tumor bearing BALB/c mouse at 10 to 20 uCi after 30 mins; type: ADME, organism-based; settings: in vivo, 0.5 h; in short: as §1
Heart [31] = assay: Biodistribution in heart of mouse EMT6 tumor bearing BALB/c mouse at 10 to 20 uCi after 60 mins; type: ADME, organism-based; settings: in vivo, 1 h; in short: as §1
Heart [32] = assay: Biodistribution in heart of EMT6 tumor bearing BALB/c mouse at 10 to 20 uCi after 120 mins; type: ADME, organism-based; settings: in vivo, 2 h; in short: as §1
Brain [33] = assay: Biodistribution in brain of EMT6 tumor bearing BALB/c mouse at 10 to 20 uCi after 5 mins; type: ADME, organism-based; settings: in vivo; in short: as §1
Brain [34] = assay: Biodistribution in brain of EMT6 tumor bearing BALB/c mouse at 10 to 20 uCi after 30 mins; type: ADME, organism-based; settings: in vivo, 0.5 h; in short: as §1
Brain [35] = assay: Biodistribution in brain of EMT6 tumor bearing BALB/c mouse at 10 to 20 uCi after 60 mins; type: ADME, organism-based; settings: in vivo, 1 h; in short: as §1
Brain [36] = assay: Biodistribution in brain of mouse EMT6 tumor bearing BALB/c mouse at 10 to 20 uCi after 120 mins; type: ADME, organism-based; settings: in vivo, 2 h; in short: as §1
Bone [37] = assay: Biodistribution in bone of mouse EMT6 tumor bearing BALB/c mouse at 10 to 20 uCi after 5 mins; type: ADME, organism-based, Bone element; settings: in vivo; in short: as §1
Bone [38] = assay: Biodistribution in bone of mouse EMT6 tumor bearing BALB/c mouse at 10 to 20 uCi after 30 mins; type: ADME, organism-based, Bone element; settings: in vivo, 0.5 h; in short: as §1
Bone [39] = assay: Biodistribution in bone of mouse EMT6 tumor bearing BALB/c mouse at 10 to 20 uCi after 60 mins; type: ADME, organism-based, Bone element; settings: in vivo, 1 h; in short: as §1
Bone [40] = assay: Biodistribution in bone of mouse EMT6 tumor bearing BALB/c mouse at 10 to 20 uCi after 120 mins; type: ADME, organism-based, Bone element; settings: in vivo, 2 h; in short: as §1
EMT6 [41] = assay: Biodistribution in tumor of mouse EMT6 tumor bearing BALB/c mouse at 10 to 20 uCi after 5 mins; type: ADME, organism-based; settings: emt6, 5 min; in short: as §1
EMT6 [42] = assay: Biodistribution in tumor of EMT6 tumor bearing BALB/c mouse 10 to 20 uCi after 30 mins; type: ADME, organism-based; settings: emt6, 0.5 h; in short: as §1
EMT6 [43] = assay: Biodistribution in tumor of mouse EMT6 tumor bearing BALB/c mouse at 10 to 20 uCi after 60 mins; type: ADME, organism-based; settings: emt6, 1 h; in short: as §1
EMT6 [44] = assay: Biodistribution in tumor of mouse EMT6 tumor bearing BALB/c mouse at 10 to 20 uCi after 120 mins; type: ADME, organism-based; settings: emt6, 2 h; in short: as §1
[45] = Decrease in tumor to muscle ratio of the drug in mouse EMT6 tumor bearing BALB/c mouse after 1 hr in presence of YUN-143; type: ADME; parameters: scale not given: the % may be the effect or the level left
In short: (§2)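 Blocking: 18F tracer coinjected i.v. with 1 mg/kg cold YUN-143 (σ1/σ2 ligand) into EMT-6 tumor-bearing female Balb/c mice; sacrificed at 60 min; tumor/muscle and tumor/fat ratios from %ID/g of gamma-counted tissues.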

[46] = Decrease in tumor to fat ratio of the drug in mouse EMT6 tumor bearing BALB/c mouse after 1 hr in presence of YUN-143; type: ADME; parameters: scale not given: the % may be the effect or the level left; in short: as §2

Chain of Sigma non-opioid intracellular receptor 1 (Q60492 whole entry): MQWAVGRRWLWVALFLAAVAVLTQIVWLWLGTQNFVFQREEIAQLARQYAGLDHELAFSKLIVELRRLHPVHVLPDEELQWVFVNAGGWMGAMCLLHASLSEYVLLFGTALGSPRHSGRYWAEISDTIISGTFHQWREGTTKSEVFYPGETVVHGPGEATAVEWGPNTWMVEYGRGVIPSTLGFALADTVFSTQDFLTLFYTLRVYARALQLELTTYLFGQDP

Ki [1]: 15.3 µM | Ki [2]: 0.386 µM | Ratio Ki [3]: 40
SMILES: COc1cc2c(cc1OC)CN(CCCCNC(=O)c1cc(Br)cc(OC)c1OCCF)CC2

Ratio [4]: 8 | Drug uptake (Blood [5]): 2.49 % ID/g | Drug uptake (Blood [6]): 1.16 % ID/g | Drug uptake (Blood [7]): 0.56 % ID/g | Drug uptake (Blood [8]): 0.35 % ID/g | Drug uptake (Lung [9]): 10.26 % ID/g | Drug uptake (Lung [10]): 2.36 % ID/g | Drug uptake (Lung [11]): 0.88 % ID/g | Drug uptake (Lung [12]): 0.43 % ID/g | Drug uptake (Liver [13]): 23.33 % ID/g | Drug uptake (Liver [14]): 10.51 % ID/g | Drug uptake (Liver [15]): 4.14 % ID/g | Drug uptake (Liver [16]): 2.05 % ID/g | Drug uptake (Kidney [17]): 29.18 % ID/g | Drug uptake (Kidney [18]): 6.86 % ID/g | Drug uptake (Kidney [19]): 2.51 % ID/g | Drug uptake (Kidney [20]): 0.87 % ID/g | Drug uptake (Muscle tissue [21]): 1.86 % ID/g | Drug uptake (Muscle tissue [22]): 0.7 % ID/g | Drug uptake (Muscle tissue [23]): 0.34 % ID/g | Drug uptake (Muscle tissue [24]): 0.24 % ID/g | Drug uptake (Adipose tissue [25]): 1.95 % ID/g | Drug uptake (Adipose tissue [26]): 0.59 % ID/g | Drug uptake (Adipose tissue [27]): 0.22 % ID/g | Drug uptake (Adipose tissue [28]): 0.08 % ID/g | Drug uptake (Heart [29]): 3.73 % ID/g | Drug uptake (Heart [30]): 1.15 % ID/g | Drug uptake (Heart [31]): 0.55 % ID/g | Drug uptake (Heart [32]): 0.27 % ID/g | Drug uptake (Brain [33]): 0.76 % ID/g | Drug uptake (Brain [34]): 0.27 % ID/g | Drug uptake (Brain [35]): 0.18 % ID/g | Drug uptake (Brain [36]): 0.12 % ID/g | Drug uptake (Bone [37]): 2.49 % ID/g | Drug uptake (Bone [38]): 0.96 % ID/g | Drug uptake (Bone [39]): 0.55 % ID/g | Drug uptake (Bone [40]): 0.45 % ID/g | Drug uptake (EMT6 [41]): 3.67 % ID/g | Drug uptake (EMT6 [42]): 2.54 % ID/g | Drug uptake (EMT6 [43]): 1.14 % ID/g | Drug uptake (EMT6 [44]): 0.64 % ID/g | Activity [45]: 50% | Activity [46]: 50%
SMILES: COc1cc2c(cc1OC)CN(CCCCNC(=O)c1cc(C)ccc1OCC[18F])CC2
